Source: ChEMBL document CHEMBL4130628, “Identification and Pharmacological Profile of an Indane Based Series of Ghrelin Receptor Full Agonists” (J Med Chem, 2018)
Activity calls are given as the source filed them. The rule behind the calls is not given here.

Tested on: not listed separately
Assay: Stability in human liver microsomes assessed as formation of aldehyde adducts by LC-MS/MS method
Type: ADME, microsome
Details: not given

| Stability | SMILES |
| --- | --- |
| Unstable | CN1CCO[C@H](C(=O)N[C@H]2c3ccccc3C[C@@H]2NC(=O)c2ccc3c(ccn3C)c2)C1 |

Tested on: not listed separately
Assay: Drug level in human liver microsomes treated with 1-Methyl-N-[(1S,2S)-1-{[(2S)-4-methylmorpholine-2-carbonyl]-amino}-2,3-dihydro-1H-inden-2-yl]-1H-indole-5-carboxamide by LC-MS/MS method
Type: ADME, microsome
Details: not given

| Drug metabolism | SMILES |
| --- | --- |
| Metabolite_Detected | Cn1ccc2cc(C(=O)N[C@H]3Cc4ccccc4[C@@H]3NC(=O)[C@@H]3CNCCO3)ccc21 |

Tested on: not listed separately
Assay: Clearance in Beagle dog at 1 mg/kg, iv or 2 mg/kg, po after 24 hrs by LC-MS/MS analysis
Type: ADME, organism-based, Canis lupus familiaris
Details: in vivo
Summary of the method: (§1)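 Male/female beagles (2–5 y, 12–15 kg) were fasted overnight. IV: about 1 mg/Kg as a 15-min infusion to two animals, in 5% DMSO/95% SBE-β-CD (30% w/v) adjusted to pH 7.5. PO: about 2 mg/Kg by gavage, in the same vehicle or 0.5% HPMC/0.1% Tween 80 suspension. Jugular blood was drawn 0.03–24 h (IV) or 0.17–24 h (PO). K2-EDTA plasma analysed by LC-MS/MS.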

| clearance [mL/min/kg] | SMILES |
| --- | --- |
| 28 | Cc1ccc2[nH]c(C(=O)N[C@H]3Cc4ccccc4[C@@H]3NC(=O)[C@@H]3CN(C)CCO3)cc2c1 |

Tested on: not listed separately
Assay: Intrinsic clearance in human liver microsomes
Type: ADME, microsome
Details: read-out: CLH

| microsomal CLint [µL/min/mg] | SMILES |
| --- | --- |
| 26 | Cc1ccc2[nH]c(C(=O)N[C@H]3Cc4ccccc4[C@@H]3C(=O)N(C)CCN(C)C)cc2c1 |
| 3 | CN(C)CCNC(=O)[C@@H]1c2ccccc2C[C@H]1NC(=O)c1cc2ccccc2[nH]1 |
| 132 | Cc1ccc2[nH]c(C(=O)N[C@H]3Cc4ccccc4[C@@H]3C(=O)N[C@H]3CCCN(C)C3)cc2c1 |

Tested on: not listed separately
Assay: Apparent permeability across apical to basolateral side in human Caco2 cells at pH 7.4
Type: ADME, cell-based
Details: Caco-2, pH 7.4

| Papp A→B [×10⁻⁶ cm/s] | SMILES |
| --- | --- |
| 15.3 | Cc1ccc2[nH]c(C(=O)N[C@H]3Cc4ccccc4[C@@H]3NC(=O)[C@@H]3CN(C)CCO3)cc2c1 |

Tested on: Hepatocyte
Assay: Stability in rat hepatocytes assessed as formation of aldehyde adducts by LC-MS/MS method
Type: ADME, cell-based
Details: not given

| Stability | SMILES |
| --- | --- |
| Unstable | CN1CCO[C@H](C(=O)N[C@H]2c3ccccc3C[C@@H]2NC(=O)c2ccc3c(ccn3C)c2)C1 |

Tested on: not listed separately
Assay: Drug metabolism in human liver microsomes assessed as 1-Methyl-N-((1S,2S)-1-((S)-morpholine-2-carboxamido)-2,3-dihydro-1H-inden-2-yl)-1H-indole-5-carboxamide formation by LC-MS/MS method
Type: ADME, microsome
Details: not given

| Drug metabolism | SMILES |
| --- | --- |
| Metabolite_Detected | CN1CCO[C@H](C(=O)N[C@H]2c3ccccc3C[C@@H]2NC(=O)c2ccc3c(ccn3C)c2)C1 |

Biological target: Voltage-gated inwardly rectifying potassium channel KCNH2 (Homo sapiens, UniProt Q12809)
Sequence (Q12809 whole entry): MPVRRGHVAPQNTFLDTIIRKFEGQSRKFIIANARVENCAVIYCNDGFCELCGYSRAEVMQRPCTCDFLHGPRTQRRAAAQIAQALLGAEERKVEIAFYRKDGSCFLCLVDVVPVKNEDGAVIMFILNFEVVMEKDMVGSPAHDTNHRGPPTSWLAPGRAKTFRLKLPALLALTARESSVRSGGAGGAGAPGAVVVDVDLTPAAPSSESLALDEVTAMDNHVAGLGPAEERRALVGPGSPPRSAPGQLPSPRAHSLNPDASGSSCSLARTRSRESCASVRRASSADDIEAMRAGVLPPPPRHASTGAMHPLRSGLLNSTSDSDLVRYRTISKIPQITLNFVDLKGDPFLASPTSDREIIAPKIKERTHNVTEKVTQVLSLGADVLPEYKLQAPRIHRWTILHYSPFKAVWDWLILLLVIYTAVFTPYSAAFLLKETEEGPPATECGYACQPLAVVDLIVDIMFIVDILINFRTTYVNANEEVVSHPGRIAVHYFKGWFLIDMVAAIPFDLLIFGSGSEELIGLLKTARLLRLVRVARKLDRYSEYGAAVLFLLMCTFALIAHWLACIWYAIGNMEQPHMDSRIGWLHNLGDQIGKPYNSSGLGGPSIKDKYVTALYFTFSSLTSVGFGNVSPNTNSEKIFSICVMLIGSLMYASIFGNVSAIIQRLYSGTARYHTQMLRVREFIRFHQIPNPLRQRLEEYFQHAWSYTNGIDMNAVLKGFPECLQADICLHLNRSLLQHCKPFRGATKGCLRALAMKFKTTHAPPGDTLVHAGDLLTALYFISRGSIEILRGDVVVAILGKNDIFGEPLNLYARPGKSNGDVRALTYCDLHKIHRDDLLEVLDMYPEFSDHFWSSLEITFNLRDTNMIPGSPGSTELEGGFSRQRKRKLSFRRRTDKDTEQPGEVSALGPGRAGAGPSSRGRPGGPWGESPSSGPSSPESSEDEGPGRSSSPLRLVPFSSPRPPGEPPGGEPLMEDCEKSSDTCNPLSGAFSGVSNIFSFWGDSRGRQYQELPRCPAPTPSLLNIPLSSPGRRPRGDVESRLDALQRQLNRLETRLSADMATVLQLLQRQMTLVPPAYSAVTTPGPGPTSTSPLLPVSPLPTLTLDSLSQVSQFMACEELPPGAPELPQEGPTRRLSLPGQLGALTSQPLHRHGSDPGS
Assay: Inhibition of human ERG expressed in CHO cells
Type: cell-based
Details: not given
Summary of the method: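 hERG currents recorded from CHO cells expressing hERG.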

| SMILES | IC50 [nM] |
| --- | --- |
| CN(C)CCC(=O)N[C@H]1c2ccccc2C[C@@H]1NC(=O)c1cc2cc(F)c(F)cc2[nH]1 | 3980 |
| Cc1ccc2[nH]c(C(=O)N[C@@H]3Cc4ccccc4[C@H]3NC(=O)CCN(C)C)cc2c1 | 2510 |
| O=C(N[C@H]1Cc2ccccc2[C@@H]1NC(=O)[C@H]1CCNC1)c1cc2cc(F)ccc2[nH]1 | > 10000 |
| CN(C)CCNC(=O)[C@@H]1c2ccccc2C[C@H]1NC(=O)c1cc2ccccc2[nH]1 | 12600 |

Tested on: not listed separately
Assay: Half life in Beagle dog at 2 mg/kg, po after 24 hrs by LC-MS/MS analysis
Type: ADME, organism-based, Canis lupus familiaris
Details: in vivo
Summary of the method: as §1

| half-life [h] | SMILES |
| --- | --- |
| 1.2 | Cc1ccc2[nH]c(C(=O)N[C@H]3Cc4ccccc4[C@@H]3NC(=O)[C@@H]3CN(C)CCO3)cc2c1 |

Tested on: not listed separately
Assay: Oral bioavailability in Beagle dog at 2 mg/kg after 24 hrs by LC-MS/MS analysis
Type: ADME, organism-based, Canis lupus familiaris
Details: in vivo
Summary of the method: as §1

| bioavailability [%] | SMILES |
| --- | --- |
| 39 | Cc1ccc2[nH]c(C(=O)N[C@H]3Cc4ccccc4[C@@H]3NC(=O)[C@@H]3CN(C)CCO3)cc2c1 |

Biological target: T1, Growth hormone secretagogue receptor type 1 (Homo sapiens, UniProt Q92847)
T1 sequence (Q92847 whole entry): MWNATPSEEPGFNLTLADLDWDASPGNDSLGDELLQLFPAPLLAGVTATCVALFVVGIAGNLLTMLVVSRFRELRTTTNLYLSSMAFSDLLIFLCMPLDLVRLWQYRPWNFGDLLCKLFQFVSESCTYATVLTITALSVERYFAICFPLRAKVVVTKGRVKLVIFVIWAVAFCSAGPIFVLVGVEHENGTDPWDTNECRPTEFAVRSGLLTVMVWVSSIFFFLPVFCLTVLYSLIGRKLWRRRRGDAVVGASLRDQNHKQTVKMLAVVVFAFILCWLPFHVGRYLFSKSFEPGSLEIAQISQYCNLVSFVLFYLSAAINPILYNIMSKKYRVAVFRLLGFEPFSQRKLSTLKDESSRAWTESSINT
Assay: Displacement of human [125I]-ghrelin from GHS-R1a (unknown origin) expressed in HEK293 cell membranes after 1 hr by radioligand binding assay
Details: read-out: IC50

| SMILES | IC50 [nM] |
| --- | --- |
| Cc1ccc2[nH]c(C(=O)N[C@@H]3Cc4ccccc4[C@H]3NC(=O)CCN(C)C)cc2c1 | 930 |
| O=C(N[C@H]1Cc2ccccc2[C@@H]1NC(=O)[C@H]1CCNC1)c1cc2cc(F)ccc2[nH]1 | 189 |
| CN(C)CCNC(=O)[C@@H]1c2ccccc2C[C@H]1NC(=O)c1cc2ccccc2[nH]1 | 560 |

Second part, the compound after the results:

| IC50 [nM] | SMILES |
| --- | --- |
| 98 | CN(C)CCC(=O)N[C@H]1c2ccccc2C[C@@H]1NC(=O)c1cc2cc(F)c(F)cc2[nH]1 |
| 14 | Cc1ccc2[nH]c(C(=O)N[C@H]3Cc4ccccc4[C@@H]3C(=O)N(C)CCN(C)C)cc2c1 |
| 14 | Cc1ccc2[nH]c(C(=O)N[C@H]3Cc4ccccc4[C@@H]3NC(=O)[C@@H]3CN(C)CCO3)cc2c1 |
| 241 | CN1CCO[C@H](C(=O)N[C@H]2c3ccccc3C[C@@H]2NC(=O)c2ccc3c(ccn3C)c2)C1 |

Tested on: not listed separately
Assay: Apparent intrinsic permeability across apical to basolateral side in human Caco2 cells at pH 6.5
Type: ADME, cell-based
Details: Caco-2, pH 6.5

| Papp A→B [×10⁻⁶ cm/s] | SMILES |
| --- | --- |
| 44.4 | Cc1ccc2[nH]c(C(=O)N[C@H]3Cc4ccccc4[C@@H]3NC(=O)[C@@H]3CN(C)CCO3)cc2c1 |

Biological target: hERG (KCNH2) (Homo sapiens, UniProt Q12809)
Sequence (Q12809 whole entry): as the sequence (Q12809 whole entry) above
Assay: Inhibition of human ERG expressed in CHO cells at 11 uM relative to control
Type: cell-based
Details: CHO cells that express hERG

| SMILES | inhibition at 11 µM [%] |
| --- | --- |
| Cc1ccc2[nH]c(C(=O)N[C@H]3Cc4ccccc4[C@@H]3C(=O)N(C)CCN(C)C)cc2c1 | 50 |
| Cc1ccc2[nH]c(C(=O)N[C@H]3Cc4ccccc4[C@@H]3C(=O)N[C@H]3CCCN(C)C3)cc2c1 | 30 |

Tested on: not listed separately
Assay: 1-octanol/aqueous buffer distribution coefficient, log D of compound at pH 7.4
Type: physicochemical
Details: 1-octanol/aqueous buffer, read-out: logD

| SMILES | logD |
| --- | --- |
| Cn1ccc2cc(C(=O)N[C@H]3Cc4ccccc4[C@@H]3NC(=O)[C@@H]3CNCCO3)ccc21 | 1.8 |
| CN(C)CCNC(=O)[C@@H]1c2ccccc2C[C@H]1NC(=O)c1cc2ccccc2[nH]1 | 2.3 |

Further lines, results first:

| logD | SMILES |
| --- | --- |
| 2.5 | Cc1ccc2[nH]c(C(=O)N[C@H]3Cc4ccccc4[C@@H]3C(=O)N(C)CCN(C)C)cc2c1 |
| 3.7 | Cc1ccc2[nH]c(C(=O)N[C@H]3Cc4ccccc4[C@@H]3NC(=O)[C@@H]3CN(C)CCO3)cc2c1 |
| 2.6 | CN1CCO[C@H](C(=O)N[C@H]2c3ccccc3C[C@@H]2NC(=O)c2ccc3c(ccn3C)c2)C1 |
| 3 | Cc1ccc2[nH]c(C(=O)N[C@H]3Cc4ccccc4[C@@H]3C(=O)N[C@H]3CCCN(C)C3)cc2c1 |

Tested on: Canis familiaris
Assay: Increase in plasma IGF1 level in Beagle dog at 4 mg/kg, po measured after 4 to 7 hrs post dose by ELIS
Type: functional, organism-based
Details: Canis lupus familiaris
Summary of the method: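 Dog blood taken before dosing and at 15, 30, 45 min and 1, 2, 4, 7, 12, 24 h post dose into K2EDTA tubes. Centrifuged at 4°C; plasma frozen below -80°C until IGF-1 analysis.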

| SMILES | Activity |
| --- | --- |
| Cc1ccc2[nH]c(C(=O)N[C@H]3Cc4ccccc4[C@@H]3NC(=O)[C@@H]3CN(C)CCO3)cc2c1 | Active |

Biological target: T1, Growth hormone secretagogue receptor type 1
Assay: Agonist activity at human GHS receptor assessed as intracellular myo-IP1 secretion after 90 mins by HTRF analysis
Type: functional, cell-based
Details: read-out: EC50

| SMILES | EC50 [nM] |
| --- | --- |
| Cc1ccc2[nH]c(C(=O)N[C@@H]3Cc4ccccc4[C@H]3NC(=O)CCN(C)C)cc2c1 | 226 |
| O=C(N[C@H]1Cc2ccccc2[C@@H]1NC(=O)[C@H]1CCNC1)c1cc2cc(F)ccc2[nH]1 | 47 |
| Cn1ccc2cc(C(=O)N[C@H]3Cc4ccccc4[C@@H]3NC(=O)[C@@H]3CNCCO3)ccc21 | 52 |
| CN(C)CCNC(=O)[C@@H]1c2ccccc2C[C@H]1NC(=O)c1cc2ccccc2[nH]1 | 630 |

These reach a lower EC50. Values come first.

| EC50 [nM] | SMILES |
| --- | --- |
| 35 | CN(C)CCC(=O)N[C@H]1c2ccccc2C[C@@H]1NC(=O)c1cc2cc(F)c(F)cc2[nH]1 |
| 5 | Cc1ccc2[nH]c(C(=O)N[C@H]3Cc4ccccc4[C@@H]3C(=O)N(C)CCN(C)C)cc2c1 |
| 1.4 | Cc1ccc2[nH]c(C(=O)N[C@H]3Cc4ccccc4[C@@H]3NC(=O)[C@@H]3CN(C)CCO3)cc2c1 |
| 21 | CN1CCO[C@H](C(=O)N[C@H]2c3ccccc3C[C@@H]2NC(=O)c2ccc3c(ccn3C)c2)C1 |
| 0.1 | Cc1ccc2[nH]c(C(=O)N[C@H]3Cc4ccccc4[C@@H]3C(=O)N[C@H]3CCCN(C)C3)cc2c1 |

Tested on: not listed separately
Assay: Volume of distribution in Beagle dog at 1 mg/kg, iv or 2 mg/kg, po after 24 hrs by LC-MS/MS analysis
Type: ADME, organism-based, Canis lupus familiaris
Details: in vivo
Summary of the method: as §1

| Vd [L/kg] | SMILES |
| --- | --- |
| 2.1 | Cc1ccc2[nH]c(C(=O)N[C@H]3Cc4ccccc4[C@@H]3NC(=O)[C@@H]3CN(C)CCO3)cc2c1 |

Tested on: not listed separately
Assay: Ratio of unbound drug level in brain to plasma in Beagle dog at 1 mg/kg, iv or 2 mg/kg, po after 24 hrs by LC-MS/MS analysis
Type: ADME, organism-based, Canis lupus familiaris
Details: read-out: K(p,uu,brain)

| Kp uu at 24 h | SMILES |
| --- | --- |
| 0.292 | Cc1ccc2[nH]c(C(=O)N[C@H]3Cc4ccccc4[C@@H]3NC(=O)[C@@H]3CN(C)CCO3)cc2c1 |

Tested on: not listed separately
Assay: Drug level in rat hepatocytes treated with 1-Methyl-N-[(1S,2S)-1-{[(2S)-4-methylmorpholine-2-carbonyl]-amino}-2,3-dihydro-1H-inden-2-yl]-1H-indole-5-carboxamide by LC-MS/MS method
Type: ADME, cell-based, Hepatocyte
Details: not given

| Drug metabolism | SMILES |
| --- | --- |
| Metabolite_Detected | Cn1ccc2cc(C(=O)N[C@H]3Cc4ccccc4[C@@H]3NC(=O)[C@@H]3CNCCO3)ccc21 |

Tested on: Hepatocyte
Assay: Stability in rat hepatocytes assessed as formation of iminium ions by LC-MS/MS method
Type: ADME, cell-based
Details: not given

| Stability | SMILES |
| --- | --- |
| Unstable | CN1CCO[C@H](C(=O)N[C@H]2c3ccccc3C[C@@H]2NC(=O)c2ccc3c(ccn3C)c2)C1 |

Tested on: not listed separately
Assay: Drug metabolism in rat hepatocytes assessed as 1-Methyl-N-((1S,2S)-1-((S)-morpholine-2-carboxamido)-2,3-dihydro-1H-inden-2-yl)-1H-indole-5-carboxamide formation by LC-MS/MS method
Type: ADME, cell-based, Hepatocyte
Details: not given

| Drug metabolism | SMILES |
| --- | --- |
| Metabolite_Detected | CN1CCO[C@H](C(=O)N[C@H]2c3ccccc3C[C@@H]2NC(=O)c2ccc3c(ccn3C)c2)C1 |

Tested on: not listed separately
Assay: Apparent permeability across basolateral to apical side in human Caco2 cells at pH 7.4
Type: ADME, cell-based
Details: Caco-2, pH 7.4

| Papp B→A [×10⁻⁶ cm/s] | SMILES |
| --- | --- |
| 7.5 | Cc1ccc2[nH]c(C(=O)N[C@H]3Cc4ccccc4[C@@H]3NC(=O)[C@@H]3CN(C)CCO3)cc2c1 |

Tested on: not listed separately
Assay: Stability in human liver microsomes assessed as formation of iminium ions by LC-MS/MS method
Type: ADME, microsome
Details: not given

| Stability | SMILES |
| --- | --- |
| Unstable | CN1CCO[C@H](C(=O)N[C@H]2c3ccccc3C[C@@H]2NC(=O)c2ccc3c(ccn3C)c2)C1 |

Tested on: not listed separately
Assay: Efflux ratio of apparent permeability across basolateral to apical over apical to basolateral side in human Caco2 cells
Type: ADME, cell-based
Details: Caco-2
Summary of the method: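 Caco-2 monolayers; Papp measured in both directions at pH 7.4 (units 1E-6 cm/s). Efflux ratio taken as Papp basolateral-to-apical divided by Papp apical-to-basolateral.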

| efflux ratio | SMILES |
| --- | --- |
| 0.5 | Cc1ccc2[nH]c(C(=O)N[C@H]3Cc4ccccc4[C@@H]3NC(=O)[C@@H]3CN(C)CCO3)cc2c1 |
